Experimental data reported in ChEMBL document CHEMBL4038303, “Simultaneous Drug Targeting of the Promoter MYC G-Quadruplex and BCL2 i-Motif in Diffuse Large B-Cell Lymphoma Delays Tumor Growth” (J Med Chem, 2017).
Calls of active or inactive are those of the source. No cut-off for these calls is given here.

Experiments:
Mus musculus [1] = assay: Toxicity in scid mouse xenografted with human U2932 cells assessed as survival at 5 mg/kg, ip administered for 5 consecutive days cotreated with NSC-59276 and CPA; assay type: organism-based; settings: in vivo
Procedure, shortened: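 SCID mice (6−8 weeks, female or male, serum immunoglobulin ≤20 μg/mL by ELISA) implanted subcutaneously in left flank with 10 × 10^6 U2932 cells in 100 μL saline; pair-matched by tumor volume; dosed ip daily for 5 days; controls received all compound diluents; tumor volume a2 × b/2; outliers by Grubbs' test; two-tailed t test with Šidák–Bonferroni correction.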

Homo sapiens [2] = species: Homo sapiens; assay: Binding affinity to c-myc G-quadruplex DNA in BCL2 and MYC translocation-positive human VAL cells assessed as downregulation of MYC protein levels up to 3 uM after 24 hrs by Western blot analysis
Procedure, shortened: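 Cell lines treated 24 h with compound up to 3 μM, with untreated and DMSO-treated controls. Lysates (20 μg total protein) probed by Western blot for BCL2 or MYC with antibodies at 1:1000; actin as loading control. Blots representative of triplicate experiments.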

Homo sapiens [3] = species: Homo sapiens; assay: Binding affinity to c-myc G-quadruplex DNA in MYC translocation-positive and BCL2 amplification-positive human U2932 cells assessed as downregulation of MYC mRNA levels up to 3 uM after 24 hrs by qPCR method relative to control
Procedure, shortened: (§1)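 DLBCL lines grown in RPMI with 10% FBS (SUDHL4 15% FBS) and penicillin/streptomycin. Cells exposed for 24 h to rising concentrations up to 3 μM; DMSO as vehicle control. Total RNA isolated, target mRNA measured by TaqMan real-time qPCR, normalized to TBP and expressed relative to untreated cells; triplicate experiments, two-tailed t test.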

Homo sapiens [4] = species: Homo sapiens; assay: Binding affinity to c-myc G-quadruplex DNA in BCL2 translocation-positive human SUDHL4 cells assessed as downregulation of MYC mRNA levels up to 3 uM after 24 hrs by qPCR method relative to control; procedure, shortened: as §1
Homo sapiens [5] = species: Homo sapiens; assay: Binding affinity to c-myc G-quadruplex DNA in BCL2 translocation-positive human SUDHL4 cells assessed as downregulation of MYC mRNA levels after 24 hrs by qPCR method; procedure, shortened: as §1
Homo sapiens [6] = species: Homo sapiens; assay: Binding affinity to c-myc G-quadruplex DNA in BCL2 and MYC translocation-positive human VAL cells assessed as downregulation of MYC mRNA levels at 3 uM after 24 hrs by qPCR method; procedure, shortened: as §1
Homo sapiens [7] = species: Homo sapiens; assay: Binding affinity to c-myc G-quadruplex DNA in human HT cells assessed as downregulation of MYC mRNA levels at 3 uM after 24 hrs by qPCR method; assay type: cell-based; procedure, shortened: as §1
Homo sapiens [8] = species: Homo sapiens; assay: Binding affinity to c-myc G-quadruplex DNA in human HT cells assessed as downregulation of MYC mRNA levels at 0.25 to 3 uM after 6 hrs by qPCR method; assay type: cell-based
Homo sapiens [9] = species: Homo sapiens; assay: Binding affinity to c-myc G-quadruplex DNA in BCL2 translocation-positive human SUDHL4 cells assessed as downregulation of MYC mRNA levels at 0.25 to 3 uM after 6 hrs by qPCR method
Homo sapiens [10] = species: Homo sapiens; assay: Binding affinity to c-myc G-quadruplex DNA in MYC translocation-positive and BCL2 amplification-positive human U2932 cells assessed as downregulation of MYC mRNA levels at 0.25 to 3 uM after 6 hrs by qPCR method
U2932 [11] = assay: Potentiation of CPA-induced antitumor activity against human U2932 cells xenografted in SCID mouse assessed as reduction in tumor burden at 5 mg/kg, ip administered for 5 consecutive days measured up to 10 days post first treatement; assay type: functional, organism-based
Procedure, shortened: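 SCID mice bearing subcutaneous left-flank U2932 xenografts (10 × 10^6 cells in saline), pair-matched by tumor volume. Test agent given ip daily for 5 days with 50 mg/kg CPA; diluent-treated and CPA-alone controls. Tumor volume estimated as a2 × b/2 from smallest and largest diameters. Grubbs' test for outliers; two-tailed Student's t test.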

Mus musculus [12] = assay: Toxicity in scid mouse xenografted with human U2932 cells assessed as change in body weight at 2.5 to 5 mg/kg, ip administered for 5 consecutive days in presence of CPA; assay type: organism-based; settings: in vivo
Procedure, shortened: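 SCID mice aged 6−8 weeks with serum Ig ≤20 μg/mL received U2932 cells (10 × 10^6 in 100 μL saline) subcutaneously in the left flank. Mice were pair-matched by tumor volume. Compound at 2.5 or 5 mg/kg with 50 mg/kg cyclophosphamide was given ip daily for 5 days. Controls received the diluents. Grubbs' test was used to exclude outliers.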

Homo sapiens [13] = species: Homo sapiens; assay: Stabilization of c-myc G-quadruplex DNA in BCL2 and MYC translocation-positive human VAL cells assessed as potentiation of CPA-induced apoptosis by measuring increase in caspase-3 activity at 3 uM after 24 hrs in presence of NSC-59276 by AFC based fluorescence assay (reference value: 30%)
U2932 [14] = assay: Potentiation of CPA-induced antitumor activity against human U2932 cells xenografted in SCID mouse assessed as tumor growth inhibition at 7.5 mg/kg, ip for 5 days cotreated with 10 mg/kg NSC-59276 measured on day 12 post first treatment (reference value: 67%); assay type: functional
Procedure, shortened: (§2)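 U2932 DLBCL cells (10 × 10^6 in 100 μL sterile saline, viability >91%) injected subcutaneously into left flank of SCID mice (6−8 weeks, immunoglobulin ≤20 μg/mL). Mice pair-matched by tumor volume. Drugs given ip daily for 5 days, CPA 30 mg/kg; controls received all diluents. Tumor volume = a2 × b/2 (a smallest, b largest diameter); n = 5−8; Grubbs' test for outliers.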

U2932 [15] = assay: Antitumor activity against human U2932 cells xenografted in SCID mouse assessed as reduction in tumor burden at 5 to 7.5 mg/kg, ip for 5 days cotreated with 10 mg/kg NSC-59276 measured on day 9 to 15 post first treatment; assay type: functional, organism-based; procedure, shortened: as §2
Mus musculus [16] = assay: Reduction in Bcl2 mRNA level in tumor of SCID mouse xenografted with human U2932 cells at 5 to 7.5 mg/kg, ip administered for 5 consecutive days cotreated with CPA and NSC-59276 by qPCR method; assay type: functional, organism-based
Procedure, shortened: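 Tumors from U2932 xenograft SCID mice given ip treatment daily for 5 days were harvested. Total RNA was taken from the same tumor preparations used for protein lysates, and MYC or BCL2 mRNA was quantified by TaqMan qPCR normalized to TBP. Comparisons were made with diluent-treated mice or CPA-only mice.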

Mus musculus [17] = assay: Toxicity in scid mouse xenografted with human U2932 cells assessed as change in body weight at 5 to 7.5 mg/kg, ip administered for 5 consecutive days in presence of CPA; assay type: organism-based; settings: in vivo
Procedure, shortened: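 In the follow-up U2932 subcutaneous xenograft study in SCID mice (pair-matched by tumor volume, n = 5−8), compound at 5 or 7.5 mg/kg was given ip daily for 5 days with 30 mg/kg cyclophosphamide and 10 mg/kg BCL2 i-motif ligand. Diluent was given in place of any absent agent. Body weight and survival were followed.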

**Q.** How did the Activity (Mus musculus [1]) turn out when `Cc1c2ccncc2c(C)c2c1[nH]c1ccc(OCCN(C)C)cc12.Cl.Cl` was run?
**A.** The Activity was “Non-Toxic”.

**Q.** What about the Activity (Homo sapiens [2]) of the same compound?
**A.** The Activity was “Active”.

**Q.** And the Activity (Homo sapiens [3])?
**A.** Its Activity is < 90%.

**Q.** What about the Activity (Homo sapiens [4]) of the same compound?
**A.** Its Activity is < 90%.

**Q.** What about the Activity (Homo sapiens [5]) of the same compound?
**A.** Its Activity is “Dose-dependent effect”.

**Q.** And the Activity (Homo sapiens [6])?
**A.** Its Activity is “Active”.

**Q.** And the Activity (Homo sapiens [7])?
**A.** The Activity was “Active”.

**Q.** What about the Activity (Homo sapiens [8]) of the same compound?
**A.** The Activity was “Active”.

**Q.** And the Activity (Homo sapiens [9])?
**A.** Its Activity is “Active”.

**Q.** And the Activity (Homo sapiens [10])?
**A.** Its Activity is “Active”.

**Q.** And the Activity (U2932 [11])?
**A.** The Activity was “Active”.

**Q.** And the Activity (Mus musculus [12])?
**A.** Its Activity is “Non-Toxic”.

**Q.** And the Activity (Homo sapiens [13])?
**A.** Its Activity is 100%.

**Q.** What about the TGI (U2932 [14]) of the same compound?
**A.** The TGI was 46%.

**Q.** And the Activity (U2932 [15])?
**A.** Its Activity is “inactive”.

**Q.** And the Activity (Mus musculus [16])?
**A.** The Activity was “Active”.

**Q.** And the Activity (Mus musculus [17])?
**A.** The Activity was “Non-Toxic”.
